The values that follow come from ChEMBL document CHEMBL1126073, “Synthesis of carbon-11 labeled iodinated cocaine derivatives and their distribution in baboon brain measured using positron emission tomography” (J Med Chem, 1992).

In general, IC50 refers to the midpoint of a concentration-inhibition curve.

A short description of data set [1]: (§1) Baboon plasma free fraction. The note with it: cercopithecidae, read-out: Free fraction. The format is ADME, cell-free. The method, boiled down: (§2)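 Free fraction by ultrafiltration: 11C-labelled compound added to 0.18 mL baboon plasma plus 0.02 mL 100 mM sodium phosphate pH 7.4 with 1 μg physostigmine (esterase block). Incubated 15 min at room temperature, vortexed every 5 min, centrifugal filter spun 5 min. Value = 11C concentration in ultrafiltrate / concentration in incubation mixture.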

Data set [2] can be described thus: Percentage of tracer or metabolite (acid metabolites) in baboon plasma at 1 min after injection of the compound. The note with it: cercopithecidae. The format is ADME, cell-free. In short, it runs like this: (§3)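 Arterial baboon plasma taken 1, 5, 10 and 30 min after injection of 11C tracer. 0.2 mL plasma in 1 mL acetonitrile, sonicated, centrifuged. Supernatant run on silica HPLC with acetonitrile/0.004 M (NH4)2HPO4 70/30 plus unlabelled carrier. Unchanged tracer, EME and void-volume acidic 11C measured as fractions of total. [11C]CO2 measured separately by volatilization assay. Mean of two experiments.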

Data set [3] in a line: Percentage of tracer or metabolite(EME) in baboon plasma at 5 min after injection of the compound. The format is ADME, cell-free. To be noted: cercopithecidae. In short, it runs like this: as §3
The nature of data set [4]: Percentage of tracer or metabolite (acid metabolites) in baboon plasma at 10 min after injection of the compound. The format is ADME, cell-free. To be noted: cercopithecidae. In short, it runs like this:
as §3

Data set [5] is described as follows: Percentage of tracer or metabolite (CO2) in baboon plasma at 10 min after injection of the compound. The format is ADME, cell-free. To be noted: cercopithecidae. In short, it runs like this: as §3
Data set [6] can be described thus: Percentage of tracer or metabolite (unchanged) in baboon plasma at 1 min after injection of the compound. The format is ADME, cell-free. To be noted: cercopithecidae. In short, it runs like this:
as §3

Data set [7] is described as follows: Percentage of tracer or metabolite (unchanged) in baboon plasma at 10 min after injection of the compound. The note with it: cercopithecidae. Format: ADME, cell-free. In short, it runs like this: as §3
The nature of data set [8]: Percentage of tracer or metabolite(EME) in baboon plasma at 1 min after injection of the compound. The format is ADME, cell-free. To be noted: cercopithecidae. In short, it runs like this: as §3
Data set [9] can be described thus: Percentage of tracer or metabolite (unchanged) in baboon plasma at 5 min after injection of the compound. The note with it: cercopithecidae. Format: ADME, cell-free. In short, it runs like this: as §3
Data set [10] is described as follows: Percentage of tracer or metabolite (CO2) in baboon plasma at 30 min after injection of the compound. The format is ADME, cell-free. To be noted: cercopithecidae, 0.5 h. In short, it runs like this:
as §3

A short description of data set [11]: Percentage of tracer or metabolite (CO2) in baboon plasma at 1 min after injection of the compound. Format: ADME. The note with it: cercopithecidae. In short, it runs like this:
as §3

Data set [12] in a line: Percentage of tracer or metabolite (acid metabolites) in baboon plasma at 5 min after injection of the compound. The format is ADME, cell-free. The note with it: cercopithecidae. The method, boiled down:
as §3

Data set [13] in a line: Percentage of tracer or metabolite(EME) in baboon plasma at 30 min after injection of the compound. The format is ADME, cell-free. To be noted: cercopithecidae, 0.5 h. The method, boiled down: as §3
Data set [14] is described as follows: Clearance from plasma(with matabolite-corrected plasma radioactivity-time integral) at 30 min after administration. The format is ADME, cell-free. The note with it: cercopithecidae, 0.5 h. In short, it runs like this:
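Anaesthetised baboons given 4.7–8.4 mCi 11C tracer. Automated arterial sampling for the first 2 min, then manual sampling. Plasma total radioactivity corrected for metabolites using two-component exponential fits to the metabolite fractions. Time-radioactivity integral to 30 min by cubic spline integration.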

Data set [15] can be described thus: Percentage of tracer or metabolite (unchanged) in baboon plasma at 30 min after injection of the compound. The note with it: cercopithecidae, 0.5 h. The format is ADME, cell-free. In short, it runs like this: as §3
The nature of data set [16]: Percentage of tracer or metabolite (CO2) in baboon plasma at 5 min after injection of the compound. Format: ADME, cell-free. To be noted: cercopithecidae. The method, boiled down: as §3
A short description of data set [17]: Percentage of tracer or metabolite(EME) in baboon plasma at 10 min after injection of the compound. The format is ADME, cell-free. To be noted: cercopithecidae. In short, it runs like this:
as §3

Data set [18] has as its system Monkey. Briefly: Peak striatal uptake in baboon expressed as percentage of injected dose per mL of tissue. Format: functional, Cercopithecidae, Striatum. The method, boiled down:
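Adult female baboons (n = 7, 14.2–18.5 kg), ketamine 10 mg/kg i.m. induction, then oxygen/nitrous oxide/isoflurane anaesthesia. 4.7–8.4 mCi of N-11C-methyl tracer injected intravenously per PET scan. Regional time-activity curves; peak striatal radioactivity expressed as percent of injected dose per mL of tissue.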

The nature of data set [19]: Percentage unmetabolized in baboon plasma at 30 min after administration. The format is functional, Cercopithecidae. In short, it runs like this:
as §3

Data set [20] is described as follows: Percentage of tracer or metabolite (acid metabolites) in baboon plasma at 30 min after injection of the compound. The format is ADME, cell-free. The note with it: cercopithecidae, 0.5 h. The method, boiled down: as §3
The test system of data set [21] is Monkey. The description is as §1. The note with it: Cercopithecidae. The format is functional, organism-based. In short, it runs like this:
as §2

The target of data set [22] is Sodium-dependent dopamine transporter (Rattus norvegicus, UniProt P23977). The data set can be described thus: Concentration inhibiting [3H]cocaine binding site to rat striatal membranes. In short, it runs like this:
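Rat striatal membranes prepared in ice-cold 320 mM sucrose with 10 mM NaH2PO4, pH 7.45 (1000g 3 min, then 30000g 30 min pellet). About 0.25 mg protein incubated at room temperature for 20 min with 2 nM [3H]cocaine, inhibitors 6 nM to 20 μM. Filtration through polyethylenimine-soaked glass-fibre filters, ice-cold wash, liquid scintillation counting.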

Chain of Sodium-dependent dopamine transporter (P23977 whole entry): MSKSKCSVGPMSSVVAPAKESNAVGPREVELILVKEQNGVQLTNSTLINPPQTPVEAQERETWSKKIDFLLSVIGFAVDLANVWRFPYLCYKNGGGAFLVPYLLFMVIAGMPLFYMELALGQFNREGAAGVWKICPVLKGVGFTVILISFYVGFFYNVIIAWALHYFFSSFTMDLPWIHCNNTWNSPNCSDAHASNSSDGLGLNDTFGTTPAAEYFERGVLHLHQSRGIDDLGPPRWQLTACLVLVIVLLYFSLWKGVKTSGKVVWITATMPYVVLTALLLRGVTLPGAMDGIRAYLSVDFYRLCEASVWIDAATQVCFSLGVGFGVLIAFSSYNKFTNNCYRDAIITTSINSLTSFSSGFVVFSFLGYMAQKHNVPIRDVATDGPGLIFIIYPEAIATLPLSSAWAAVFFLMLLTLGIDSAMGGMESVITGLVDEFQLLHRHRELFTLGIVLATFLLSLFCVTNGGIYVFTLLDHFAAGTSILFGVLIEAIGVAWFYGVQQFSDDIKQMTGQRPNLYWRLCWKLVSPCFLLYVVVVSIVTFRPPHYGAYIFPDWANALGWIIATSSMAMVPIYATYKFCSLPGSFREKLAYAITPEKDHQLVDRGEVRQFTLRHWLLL

As for `COC(=O)[C@H]1[C@@H](OC(=O)c2ccccc2)C[C@@H]2CC[C@H]1N2C` [COCAINE], the fraction unbound in data set [1] stood at 0.1. Moreover, the Tracer in [2] is listed as 0.4%; in data set [3], 13%; in [4] it was 38%; in [5] it was 37%; in data set [6], 70%; in data set [7] it was 31%. Moreover, the Tracer in data set [8] is 12%; in data set [9], 44%; in data set [10], 44%; in data set [11] it was 6%; in data set [12] it was 22%; in data set [13], 12%. For the same compound, the Tracer in data set [15] stood at 17%; in [16], 30%; in data set [17] it was 11%; in [20], 60%. Further, the Plasma integral in data set [14] is given as 2.1 uCi min ml-1. Also, the Peak striatal uptake in data set [18] is 0.06. The compound further gave an Unmetabolized in data set [19] of 17%.
For the compound `COC(=O)C1C2CCC(C[C@@H]1OC(=O)c1cccc(I)c1)N2C` (stereo partly specified), the fraction unbound in data set [1] came out at 0.016. Moreover, the Tracer is 0.4% in [2]; 3% in data set [3]; 35% in data set [4]; 33% in [5]; 95% in data set [6]; 60% in data set [7]. Further, the Tracer turned out to be 0.7% in data set [8]; 77% in data set [9]; 43% in data set [10]; 3% in [11]; 18% in data set [12]; 4% in [13]. Further, the Tracer in data set [15] amounted to 36%; in data set [16] it was 17%; in data set [17], 1%; in data set [20], 51%. In data set [14], the Plasma integral was 2.8 uCi min ml-1. Moreover, in data set [18], the Peak striatal uptake is on record as 0.03. Also, the Unmetabolized in data set [19] amounted to 36%.
As for `COC(=O)C1C2CCC(C[C@@H]1OC(=O)c1ccccc1I)N2C` (stereo partly specified), the Tracer in [2] was found to be 0.02%; in data set [3], 0.2%; in [4] it was 52%; in data set [5] it was 21%; in [6] it was 97%; in [7], 48%. For the same compound, the Tracer in [8] was 0.3%; in data set [9] it was 79%; in data set [10], 29%; in data set [11] it was -7%; in data set [12], 15%; in data set [13], 0.2%. Further, the Tracer in data set [15] was found to be 33%; in data set [16] it was 15%; in data set [17] it was 0.2%; in [20], 69%. The compound also showed a Fu in data set [21] of 0.003%. Moreover, the Plasma integral in data set [14] amounted to 6.1 uCi min ml-1. The compound also registered a Peak striatal uptake in data set [18] of 0.01. In addition, the Unmetabolized in [19] is recorded as 33%. The compound also yielded an IC50 in [22] of 350 nM.
Take `COC(=O)C1C2CCC(C[C@@H]1OC(=O)c1ccc(I)cc1)N2C` (stereo partly specified): the fraction unbound in data set [1] stood at 0.06. Also, the Tracer in data set [2] is reported as 0.5%; in data set [3] it was 2.5%; in data set [4], 45%; in data set [5] it was 21%; in data set [6] it was 90%; in [7], 48%. Besides, the Tracer in [8] stood at 1.5%; in data set [9], 60%; in data set [10] it was 32%; in [11] it was 1%; in data set [12], 17%; in data set [13], 2.6%. For the same compound, the Tracer worked out at 22% in [15], 7% in data set [16], 2% in data set [17] and 71% in data set [20]. In [14], the Plasma integral amounted to 1.8 uCi min ml-1. Besides, the Peak striatal uptake in data set [18] is given as 0.04. This compound also showed an Unmetabolized in [19] of 22%.
